# This is a sample that favours compounds with a hit; in the whole collection about 3.9% have one here.
# UPR XBP1 act = activators of adaptive XBP1 UPR arm, primary screen, cell-based, CHO-XBP1 luciferase reporter, luminescence, uHTS | IRE1-XBP1 UPR activation; percent of tunicamycin response, DMSO as zero | activation, % at 20 µM | 330,000 tested, 0.33% active | AID 463104, 2010;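 active = versus positive control, 20 µM dose yields 30% or more activation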
#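 Assay system: CHO-XBP1 luciferase reporter cells; Schedule: 6 h treatment, 37 °C; Detection: glow luminescence from Steady-Glo reagent; Benchmarks: high control tunicamycin 10 µg/mL final, low control DMSO vehicle only.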
# Jurkat NFkB inh = inhibitors of induced NF-kB luciferase reporter, primary screen, TCR NF-kB activation inhibitor project, cell-based, luminescence, uHTS; Jurkat, PMA/ionomycin-induced NF-kB luciferase reporter; inhibition, % at 4 µM; 330,000 tested, 0.53% active; in the data active = inhibition above about 50%
# Gli-Sufu block = Gli-Sufu pathway antagonists, primary screen, luciferase luminescence, Sufu-KO-LIGHT cells, uHTS; Sufu-KO-LIGHT fibroblasts, Gli luciferase reporter luminescence; inhibition, % at 5 µM; 340,000 tested, 0.74% active; AID 588413, 2011;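 active = inhibition above about 55%, limit read from the data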
# 697 NFkB inh = inhibitors of PMA/ionomycin-induced NF-kB reporter, 697 cells, primary screen, B-cell NF-kB inhibitor project, cell-based, luminescence, uHTS | 697 B-cell NF-kB luciferase reporter, 16 h | 330,000 tested, 0.33% active | inhibition, % at 4 µM; in the data active = inhibition above about 35%
# CHOP inh = inhibitors of CHOP promoter induction, primary screen, cell-based, unfolded protein response, luciferase reporter | CHO-K1 CHOP-promoter luciferase, tunicamycin-induced, 15-18 h | inhibition, % at 10 µM | 220,000 tested, 3.8% active;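 active = compounds that reduced the stress-induced luciferase reporter signal by more than about 70% of percent inhibition, limit read from the data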
# UPR CHOP act = activators of apoptotic CHOP UPR arm, primary screen, cell-based, CHO-CHOP luciferase reporter, luminescence, uHTS | 330,000 tested, 0.34% active | activation, % at 10 µM | UPR activation; percent of tunicamycin response over DMSO baseline;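 active = at 10 µM dose, activation of 40% or more, normalized to positive control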
#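 Material: CHO-CHOP cells, stable luciferase reporter of PERK-eIF2a-CHOP signalling; quantity: 500 reporter cells seeded per well; buffer or medium: F12 medium containing 10% fetal bovine serum; compound: one dose, 10 µM in 0.5% DMSO; incubation: 6 h compound treatment, 37 °C; measured by: Steady-Glo luciferase luminescence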
# A number is an active result; n = inactive; x = no result shown.
SMILES,UPR XBP1 act,Jurkat NFkB inh,Gli-Sufu block,697 NFkB inh,CHOP inh,UPR CHOP act
Cc1ccc(CNc2oc(COc3ccccc3Cl)nc2C#N)cc1,n,n,n,n,85,n
COC(=O)c1ccc(NC(=O)CCN2CCOCC2)cc1,n,n,n,n,x,n
CC(=O)Nc1ccc(N2C(=O)CC(Sc3nc(C)cc(C)n3)C2=O)cc1 (configuration not stated),n,n,n,n,x,n
O=C(COC(=O)CC1CCS(=O)(=O)C1)Nc1ccc(F)cc1 (configuration not stated),n,n,n,n,x,n
COC(=O)C1C2CCCCC1C(=O)O2 (configuration not stated),x,x,n,x,x,x
CC1OC(CC(=O)O)CC2=C1C(=O)c1c(O)cccc1C2=O (configuration not stated),x,x,91,x,x,x
CN(C)c1nc(-c2ccc([N+](=O)[O-])cc2)cs1,n,n,n,n,72,n
Cc1ccc(C)c(NC(=O)C(Sc2ncnc3ccccc23)c2ccccc2)c1 (configuration not stated),n,n,n,n,n,n
Cc1cc2c(cc1S(=O)(=O)CCC(=O)N(C)Cc1ccccc1)OCC(=O)N2,n,n,n,n,x,n
CC(=O)Oc1c(C)cc(Cl)cc1C(=O)Nc1ccc([N+](=O)[O-])cc1Cl,n,n,73.4,n,92.4,n
CN(CCOc1ccc(Cl)cc1)C(=O)c1cc(S(=O)(=O)N2CCOCC2)ccc1N1CCCC1,n,n,n,n,x,n
O=C1c2oc3ccccc3c(=O)c2C(c2cccs2)N1CCCN1CCOCC1 (configuration not stated),n,n,n,n,80,n
NC(=O)c1ccc2c(=O)c(O)c(-c3cc(Cl)c(N)c(Cl)c3)[nH]c2c1,n,n,n,n,x,n
COc1ccc(NC(=O)CN(c2cc(C)cc(C)c2)S(=O)(=O)c2c(C)noc2C)cc1OC,n,n,n,n,n,n
Cc1ccc(NC(=O)COc2ccc3oc4c(c3c2)CCCC4)nc1,n,n,n,n,76,n
COc1ccc(-c2cnnn2-c2ccc(NC(=O)c3ccc(S(=O)(=O)N4CCCCC4)cc3)cc2)cc1OC,n,n,n,n,78,n
Cc1ccc(CS(=O)Cc2ccc(C(=O)NCc3ccccc3Br)o2)cc1 (configuration not stated),n,n,n,n,x,n
CCOC(=O)c1ccc2ncc(C(=O)OCC)c(NCCN3CCOCC3)c2c1,n,n,n,n,x,n
C/C(=N\NC(=O)c1nnn(-c2nonc2N)c1-c1ccccc1)c1ccccc1O,n,n,68.1,n,x,n
CC12CCC(=O)N1C(C(=O)Nc1nc3ccc(Cl)cc3s1)CS2 (configuration not stated),n,n,n,n,x,n
CC(C)NC(=O)c1ccc(COc2cc(Cl)ccc2Cl)o1,n,n,n,n,x,n
CCOC(=O)c1nn(-c2ccc(C)c(C)c2)c(=O)c2c(N)scc12,n,n,n,n,92,n
COc1cc(NC(=O)c2cc(-c3ccccc3)on2)cc(OC)c1OC,n,n,n,n,x,n
COc1ccc([C@H]2CC(=O)C=C(c3cc(Cl)ccc3C)C2)cc1,n,n,n,n,x,n
CCOc1ccccc1NC(=O)CN(c1cc(C)cc(C)c1)S(=O)(=O)c1c(C)noc1C,n,n,n,n,72,n
SMILES,UPR XBP1 act,Jurkat NFkB inh,Gli-Sufu block,697 NFkB inh,CHOP inh,UPR CHOP act
CC[C@]12c3[nH]c4cc(-c5ccco5)ccc4c3CCN1C(=O)[C@@H](CC(=O)NCCCn1ccnc1)C[C@@H]2C(=O)N1CCN(C(=O)c2ccco2)CC1,n,x,n,n,x,n
COc1ccc(-c2csc(NNC3=NCCCCC3)n2)cc1,n,n,n,n,n,n
Cc1ccc(NCCC(=O)c2cccs2)cc1Cl,n,n,n,n,80,n
Cc1cc(NC(=O)Cn2nnc3sc4c(c3c2=O)CCC(C(C)(C)C)C4)no1 (configuration not stated),n,n,n,n,81,n
CC(=NNc1nc2ccccc2o1)c1ncccn1,x,x,n,x,x,x
NC(=O)c1nsc(C(=O)N(c2ccccc2)C(C(=O)NC2CCCCC2)c2ccc(O)cc2)c1N (configuration not stated),n,n,n,n,x,n
Cc1ccc(/C=N/NC(=O)Cn2nc(C)c([N+](=O)[O-])c2C)o1,n,n,n,n,n,n
O=C(Nc1cccnc1)c1c(O)c2cccc3c2n(c1=O)CC3,n,n,n,n,80,n
C=CCN1CCc2cc(O)c(O)cc2C(c2ccccc2)C1 (configuration not stated),n,n,n,n,95,n
C=C(C)CSc1nc(C)c(Cc2ccccc2)c(=O)[nH]1,n,n,n,n,76,n
CC(=NNc1nc2ccccc2o1)c1cc2ccccc2cn1,x,x,92,x,x,x
O=C(/C(=C/O)N=Nc1ccccc1)c1ccc(Cl)cc1,n,n,n,n,92,n
O=C(NCc1ccc2c(c1)OCO2)Nc1cccc2ccccc12,n,n,n,n,86,n
CC(C)=CC1C(C(=O)Nc2ccc(Br)cn2)C1(C)C (configuration not stated),n,n,n,n,76,n
CCn1cc(C(=O)NCCc2ccccc2)c(=O)c2cc(S(=O)(=O)N(C)C)ccc21,n,n,n,n,x,n
CSC(C1CCCC1)n1nnc2ccccc21 (configuration not stated),n,n,n,n,x,n
Cc1cc(C)cc(-c2nc(-c3ccncc3)no2)c1,n,n,n,n,84,n
C=CC[C@H]1C=C[C@@H](C(C(=O)OC)C(=O)OC)CN1C(C)=O,x,x,n,x,x,x
Cc1cc(C)c(C(=O)N(C)C2CCCN(Cc3ccccc3F)C2)o1 (configuration not stated),n,n,n,n,x,n
Cc1ccc2cc(/C=N/NC(=O)c3ccc(F)cc3)c(Cl)nc2c1,n,n,n,n,n,n
O=C1N/C(=C\c2ccc(N3CCOCC3)c(F)c2)C(=O)N1Cc1ccccc1,n,n,n,n,85.1,n
COc1cc2nc(N3CCNCC3)nc(N)c2cc1OC,n,n,n,n,70,n
COc1ccc(OC(=O)C(C)N2C(=O)c3ccccc3C2=O)cc1 (configuration not stated),n,n,n,n,x,n
N#C/C(=C\c1ccc(O)c(O)c1)C(=O)NCCc1ccccc1,n,n,n,n,n,222.6
COC(=O)c1ccc(NC(=S)N2CCN(Cc3ccccc3Cl)CC2)cc1,n,n,n,n,n,n
